Source: PubChem BioAssay
KCNQ1 inh – inhibitors of human KCNQ1 potassium channel | CHO-K1 KCNQ1, FluxOR thallium flux fluorescence; stronger effect = higher value | B-score at 10 µM | hit rate 1.3% among 310,000 | AID 2642;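 active = compounds whose thallium flux B-score, printed positive for inhibition, exceeds three library SD while starting fluorescence stays within three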;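 note: channel opened by potassium depolarization with thallium stimulus after 20 min compound exposure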
KCNK9 inh – human KCNK9 channel inhibition | Q9NPC2 | HEK293 KCNK9, FluxOR thallium flux fluorescence; stronger effect = lower value | B-score at 10 µM | hit rate 1.2% among 310,000 | AID 488922;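 active = ratio B-score over 3 SD below the library mean, with starting fluorescence within 5 SD of its mean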;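 note: negative B-score means less thallium flux so channel inhibition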
KCC2 mod – KCC2 (human) Cl- transport modulation. hit rate 2.2% among 190,000. B-score of Tl+ flux slope (higher = more flux/activation; lower = inhibition) at 10 µM. KCC2 cells, thallium flux FluoZin-2 fluorescence. Q9H2X9;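 active = thallium flux slope and its plate-corrected score both differing from the plate sample mean at a set confidence after two filtering rounds, in either direction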;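 note: slope of fluorescence scaled to starting intensity during 10 to 20 s after thallium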
KCNK3 inh – human KCNK3 channel inhibition, primary screen; O14649; CHO-KCNK3 thallium flux, FluxOR fluorescence; stronger effect = lower value; B-score at 10 µM; hit rate 0.84% among 340,000;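 active = B-score under library mean minus 4 SD, starting fluorescence ratio at most library mean plus 5 SD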;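 note: more negative B-score means stronger inhibition of thallium flux through KCNK3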
hERG protect – hERG (human) protection from proarrhythmic block; Q12809; CHO-hERG, FluxOR thallium flux, dofetilide IC70 present; activation (rescue from dofetilide block), less the hit threshold, % at 10 µM; hit rate 0.51% among 310,000;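 active = activation above the mean of controls blocked by dofetilide plus 5 SD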;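 note: thallium influx through hERG after potassium depolarization seen as dye fluorescence rise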
KCNQ1 pot – potentiators or activators of human KCNQ1 potassium channel | P51787 | CHO-K1 KCNQ1, thallium flux FluxOR fluorescence; stronger effect = higher value | B-score at 10 µM | hit rate 0.35% among 310,000;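 active = fluorescence ratio B-score, a plate-corrected score, at least three library SD, with initial intensity B-score within 5 SD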
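assay system = KCNQ1-transfected CHO-K1 cells | medium = assay buffer with matched DMSO | probe or stimulus = depolarizing K+/Tl+ stimulus, K2SO4 and Tl2SO4 each 12.5 mM in 5x stock | dosing = single dose | incubation = dye 90 min, compound 20 min, room temperature | detection = kinetic FluxOR fluorescence, 10 s baseline plus 110 s post-stimulus | evaluation = ratio B score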
KCC2 secondary – KCC2 (human) modulation, secondary assay. hit rate 15% among 3,700. shares compounds with KCC2 mod. normalised thallium flux (F/F0 slope) at 10 µM. HEK293-KCC2, thallium flux, FluoZin2 fluorescence; stronger effect = higher value;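 active = thallium flux slope above the same plate's solvent-only control mean plus 3 SD; inconclusive = the two replicate wells disagree; inactive = no significant difference from solvent-only control wells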
KCC2 bumet counter – thallium flux persisting under bumetanide in KCC2 cells, counter-screen secondary assay | hit rate 49% among 3,700 | normalized thallium flux at 10 µM | HEK293-KCC2 + bumetanide/ouabain, thallium flux FluoZin2; stronger effect = higher value | AID 1714 | shares compounds with KCC2 mod;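 active = thallium entry rate above the same plate's blocked-transporter control wells by more than 3 SD; inconclusive = the two repeat wells disagree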;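 note: raw slope of fluorescence over initial fluorescence between 10 and 20 s after thallium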
KCC2 secondary2 – confirmation of human KCC2 transport modulators; HEK293-KCC2, thallium flux FluoZin2 fluorescence; actives lie on both sides; F/F0 rise rate, 10–20 s post-thallium; hit rate 23% among 3,700; normalized thallium flux at 10 µM; shares compounds with KCC2 mod;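 active = thallium flux slope more than 3 SD above or below the plate's solvent-only control mean, mostly below; inconclusive = the two repeat wells disagreed; inactive = no significant shift from solvent-only controls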;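 note: raw slope with 0.1% DMSO as baseline and bumetanide as block control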
HEK293 Tl flux – parental HEK flux effect, counter-screen | shares compounds with KCC2 mod | thallium flux rate (normalised fluorescence) at 10 µM | hit rate 46% among 3,700 | AID 1716 | HEK293 parental cells, thallium flux FluoZin2, ouabain; baseline-ratio fluorescence slope, 10–20 s after thallium;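 active = thallium flux rate significantly above the same plate's solvent-only control wells, beyond their mean plus 3 SD; inconclusive = the two replicate wells gave conflicting results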
KCC2 retest ouab – modulates human KCC2 on retest with ouabain; hit rate 48% among 3,700; shares compounds with KCC2 mod; raw Tl+ flux slope (below DMSO = inhibition, above = activation) at 10 µM; HEK293-KCC2, thallium flux FluoZin2 fluorescence; bidirectional: low = inhibitor, high = activator;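 active = thallium flux slope beyond 3 SD from same-plate DMSO control mean in most replicates, usually higher, sometimes lower; inconclusive = repeat tests gave conflicting results; inactive = no significant difference from controls in most replicates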;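 note: slope of initial-normalized fluorescence between seconds 10 and 20 after thallium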
HEK counter2 – counter-screen for KCC2 modulators: effect in parental HEK293 cells. thallium flux FluoZin-2 fluorescence slope. thallium flux slope at 10 µM. hit rate 33% among 3,700. shares compounds with KCC2 mod. AID 1718;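 active = thallium flux slope above the same plate's solvent-control mean plus 3 SD in both duplicate wells; inconclusive = duplicate wells that disagreed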;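 note: run without ouabain in cells lacking the KCC2 cotransporter; slope of fluorescence scaled to its starting value between 10 and 20 s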
Active calls of the source: *; i = inactive; ? = inconclusive; / = no result given. In the library only some 4.1% were active in any assay of this set; here they are far more common.

SMILES	KCNQ1 inh	KCNK9 inh	KCC2 mod	KCNK3 inh	hERG protect	KCNQ1 pot	KCC2 secondary	KCC2 bumet counter	KCC2 secondary2	HEK293 Tl flux	KCC2 retest ouab	HEK counter2
N#C/C(=C\c1ccc(-c2ccccc2[N+](=O)[O-])o1)C(=O)N1CCOCC1	i	i	-0.39	i	-7	i	/	/	/	/	/	/
Fc1cccc(-n2cc(-c3ccccc3)c3c(=S)nc[nH]c32)c1	i	i	/	i	0	i	/	/	/	/	/	/
COc1cc2c3c(c1)c(N=NC(N)=S)c(O)n3C(C)(C)C=C2C	i	i	21*	i	-12	i	?	0.026*	0.037	0.017*	?	0.014*
Cc1ccc(O)c(C2=NNC(c3ccc(Cl)cc3)C2)c1 (stereo not drawn)	i	i	8.6*	i	-8	i	0.0094	0.016*	0.033	0.013*	0.027	?
NNc1nc2c(F)cccc2s1	i	i	0.027	i	-9	i	/	/	/	/	/	/
S=c1[nH]nc(-c2ccccn2)n1/N=C/c1ccc(-c2ccccc2Cl)o1	i	i	132*	i	-8	i	0.12*	0.14*	0.031	0.13*	0.15*	0.013*
O=C(CN1C(=O)C2CCCCC2C1=O)Nc1nc(-c2ccccn2)cs1 (stereo not drawn)	i	i	/	i	-7	i	0.0062	0.007*	0.032	0.0075	0.02	0.011
COc1cc(NC(=S)NC(=O)c2cccs2)ccc1NC(=O)C(C)C	i	i	5.1*	i	-9	i	0.0099	0.024*	0.03	0.01*	?	0.011*
COc1ccc(NC(=S)NC(=O)/C=C/c2ccco2)cc1	i	i	4.4*	i	-6	i	0.01	0.016*	0.037	?	?	0.012
CN1C(C(=O)NCc2ccccc2)CC2Cn3c(nc4cc(Cl)c(Cl)cc43)C21 (stereo not drawn)	i	i	-3.2*	i	-7	i	0.017	0.0045	0.022*	0.007	0.014	0.01
CSc1ccc(C(=O)C2CCCN(C(=O)CN3CCOC3=O)C2)cc1 (stereo not drawn)	i	i	/	i	-4	i	/	/	/	/	/	/
S=c1nc(C2CCCCC2)n(-c2ccccc2)[nH]1	i	i	126*	i	11*	40*	0.055*	0.14*	0.048*	0.078*	0.11*	0.031*
COc1ccc(NC(=S)NC(=O)/C=C/c2cccs2)cc1	i	i	0.0085	i	-13	i	/	/	/	/	/	/
COc1ccc(CO[C@@H]2O[C@H](CO)[C@@H](O)[C@H](O)[C@H]2NC(C)=O)cc1OC	i	i	/	i	-3	i	/	/	/	/	/	/
Nc1nc(SCc2ccc(Cl)cc2Cl)n[nH]1	i	i	/	i	-8	i	/	/	/	/	/	/
CCn1c(SCC(=O)NC2CCCCC2)nnc1-c1ccco1	i	i	/	i	-4	i	/	/	/	/	/	/
